Assays:
[1] = system: Paracentrotus lividus; assay: Antimitotic activity against sea urchin embryo model assessed as cleavage alteration of fertilized egg compound treated at 8 to 20 mins post-fertilization and 45 to 55 mins prior to first mitotic cycle completion measured 2.5 to 5.5 hrs post-fertilization; type: functional
Summary of the method: (§1)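 Fertilized eggs are exposed 8–20 min after fertilization to 2-fold decreasing concentrations. Stocks are 10 mM in DMSO, then diluted 10-fold in 95% EtOH; final DMSO is at most 0.05% and EtOH at most 1%. Embryos are kept as a monolayer, up to 2000 embryos/mL, in filtered seawater at room temperature. The value is the threshold concentration giving cleavage alteration, embryo death before hatching or full mitotic arrest. Duplicates were run.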

[2] = Growth inhibition of human NCI60 cells at 10 uM after 48 hrs by SRB assay; type: functional; conditions: NCI60, 48 h, values are per cent of control
[3] = system: Paracentrotus lividus; assay: Antimitotic activity against sea urchin embryo free-swimming blastula model assessed as embryo spinning compound treated at 8 to 10 hrs post-fertilization measured after 0.25 to 20 hrs; type: functional, Blastula stage
[4] = system: Paracentrotus lividus; assay: Antimitotic activity against sea urchin embryo model assessed as cleavage arrest of fertilized egg compound treated at 8 to 20 mins post-fertilization and 45 to 55 mins prior to first mitotic cycle completion measured 2.5 to 5.5 hrs post-fertilization; type: functional; summary of the method: as §1

COc1cc(-c2c(C#N)nnn2-c2cccc(Cl)c2)cc(OC)c1OC
EC [1]: 0.5 µM | growth, % of control at 10 µM [2]: 92.6% | EC [3]: >5 µM | EC [4]: 2 µM

COc1cc(-c2c(C(N)=O)nnn2-c2cc(OC)c(OC)c(OC)c2)cc(OC)c1OC
EC [1]: >4 µM | growth, % of control at 10 µM [2]: 102% | EC [3]: >4 µM | EC [4]: >4 µM

CCOC(=O)c1nnn(-c2cccc(Cl)c2)c1-c1ccccc1
EC [1]: >4 µM | EC [3]: >4 µM | EC [4]: >4 µM

O=C(O)c1nnn(-c2cccc(Cl)c2)c1-c1ccccc1
EC [1]: >4 µM | EC [3]: >4 µM | EC [4]: >4 µM

COc1ccc(-c2cnnn2-c2cc(OC)c3c(c2OC)OCO3)cc1
EC [1]: 1 µM | EC [3]: >4 µM | EC [4]: >4 µM

COc1ccc(-c2c(C#N)nnn2-c2ccc(OC)cc2)cc1
EC [1]: 4 µM | growth, % of control at 10 µM [2]: 96.7% | EC [3]: >4 µM | EC [4]: >4 µM

COc1ccc(-c2c(N)nnn2-c2cc(OC)c(OC)c(OC)c2)cc1
EC [1]: 0.1 µM | EC [3]: >5 µM | EC [4]: >4 µM

COc1ccc(-n2nnc(C#N)c2-c2cccc(OC)c2)cc1
EC [1]: 0.2 µM | EC [3]: 5 µM | EC [4]: 1 µM

COc1ccc(/C=C\c2cc(OC)c3c(c2)OCO3)cc1O [Combretastatin A-2]
EC [1]: 0.002 µM | EC [3]: 0.05 µM | EC [4]: 0.01 µM

Nc1nnn(-c2cccc(Cl)c2)c1-c1ccccc1
EC [1]: >4 µM | EC [3]: >4 µM | EC [4]: >4 µM

COC(=O)c1nnn(-c2cc(OC)c(OC)c(OC)c2)c1-c1ccc(OC)cc1
EC [1]: >4 µM | EC [3]: >4 µM | EC [4]: >4 µM

COc1ccc(-c2c(C(=O)O)nnn2-c2cc(OC)c(OC)c(OC)c2)cc1
EC [1]: >4 µM | growth, % of control at 10 µM [2]: 99.4% | EC [3]: >4 µM | EC [4]: >4 µM

COc1cccc(-c2c(C#N)nnn2-c2cccc(Cl)c2)c1
EC [1]: >4 µM | growth, % of control at 10 µM [2]: 92% | EC [3]: >4 µM | EC [4]: >4 µM

COc1ccc(-c2c(C#N)nnn2-c2cc(OC)c(OC)c(OC)c2)cc1
EC [1]: >4 µM | EC [3]: >4 µM | EC [4]: >4 µM

COc1ccc(-c2c(C(N)=O)nnn2-c2cc(OC)c(OC)c(OC)c2)cc1
EC [1]: >4 µM | growth, % of control at 10 µM [2]: 101% | EC [3]: >4 µM | EC [4]: >4 µM

COc1cc(-c2c(C#N)nnn2-c2cc(OC)c(OC)c(OC)c2)cc(OC)c1OC
EC [1]: >4 µM | growth, % of control at 10 µM [2]: 98.8% | EC [3]: >4 µM | EC [4]: >4 µM

COc1ccc(-n2nnc(C#N)c2-c2cc(OC)c(OC)c(OC)c2)cc1
EC [1]: 1 µM | EC [3]: >4 µM | EC [4]: >4 µM

COc1ccc(-n2nnc(C(=O)O)c2-c2cc(OC)c(OC)c(OC)c2)cc1
EC [1]: >4 µM | growth, % of control at 10 µM [2]: 104% | EC [3]: >4 µM | EC [4]: >4 µM

COc1ccc(-n2nnc(N)c2-c2cc(OC)c(OC)c(OC)c2)cc1
EC [1]: 4 µM | growth, % of control at 10 µM [2]: 90.1% | EC [3]: >4 µM | EC [4]: >4 µM

Clc1cccc(-n2nncc2-c2ccccc2)c1
EC [1]: >4 µM | EC [3]: >4 µM | EC [4]: >4 µM

Source: ChEMBL document CHEMBL3102739, “Synthesis and antiproliferative activity of conformationally restricted 1,2,3-triazole analogues of combretastatins in the sea urchin embryo model and against human cancer cell lines” (Bioorg Med Chem, 2014)
